Experimental data published in ChEMBL document CHEMBL4196186, “Absolute Configurations and Bioactivities of Guaiane-Type Sesquiterpenoids Isolated from Pogostemon cablin” (J Nat Prod, 2018).
pEC50, pIC50: −log10 of the molar value. Values after ≈ are worked out from the molar mass of the structure shown. Active and inactive are the calls of the source. No cut-off for these calls is given here.

Columns and labels:
[1] = Cytotoxicity against human […] cells after 48 hrs by MTT assay; type: functional, cell-based
A549 = test: Cytotoxicity against human A549 cells after 48 hrs by MTT assay; type: functional, cell-based; details: A549, 48 h
Escherichia coli = test: Antibacterial activity against Escherichia coli ATCC 25922 after 24 hrs by double dilution method; type: functional, organism-based
MCF7 = test: Cytotoxicity against human MCF7 cells after 48 hrs by MTT assay; type: functional, cell-based; details: MCF7, 48 h
SGC-7901 = test: Cytotoxicity against human SGC7901 cells after 48 hrs by MTT assay; type: functional, cell-based; details: SGC-7901, 48 h
Thoracic aorta [2] = test: Vasorelaxant activity in Sprague-Dawley rat thoracic aortic ring assessed as inhibition of KCl-induced contraction at 50 uM; type: functional, tissue-based
How it was run: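 Rat aortic rings contracted with KCl; relaxation measured with test agent at a single concentration of 50 μM. Methoxyverapamil and phentolamine mesylate were the positive controls.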

Staphylococcus aureus [3] = test: Antibacterial activity against methicillin-resistant Staphylococcus aureus ATCC 43300 after 24 hrs by double dilution method; type: functional, organism-based
Staphylococcus aureus [4] = test: Antibacterial activity against Staphylococcus aureus ATCC 25923 after 24 hrs by double dilution method; type: functional, organism-based
Thoracic aorta [5] = test: Vasorelaxant activity in Sprague-Dawley rat thoracic aortic ring assessed as inhibition of KCl-induced contraction; type: functional, tissue-based
How it was run: (§1)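 Rat aortic rings precontracted with phenylephrine (PHE) or KCl; relaxation measured over a range of concentrations and EC50 derived. Positive controls were phentolamine mesylate and methoxyverapamil.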

Thoracic aorta [6] = test: Vasorelaxant activity in Sprague-Dawley rat thoracic aortic ring assessed as inhibition of phenylephrine-induced contraction; type: functional, tissue-based; how it was run: as §1
Candida albicans = test: Antifungal activity against Candida albicans CMCC 98001 after 24 hrs by double dilution method; type: functional; details: CMCC 98001, 24 h
PC-12 [7] = test: Neuroprotective activity against glutamate-induced cell damage in rat PC12 cells assessed as cell viability at 50 uM pretreated followed by glutamate challenge and measured after 24 hrs by MTT assay (reference value: 49.14 +/- 3.15%); type: functional; details: read-out: Activity
PC-12 [8] = test: Neuroprotective activity against glutamate-induced cell damage in rat PC12 cells assessed as increase in cell viability at 10 uM pretreated followed by glutamate challenge and measured after 24 hrs by MTT assay; type: functional, cell-based

## C=C(C)[C@@H]1CC[C@@](C)(O)C2=C[C@@H](O)[C@H](C)[C@@H]2C1
[1]
  pIC50: < 4.30
A549
  pIC50: < 4.30
Escherichia coli
  Activity: inactive
MCF7
  pIC50: < 4.30
SGC-7901
  pIC50: < 4.30
Thoracic aorta [2]
  inhibition: inactive
Staphylococcus aureus [3]
  Activity: inactive
Staphylococcus aureus [4]
  Activity: inactive

## C=C(C)[C@@H]1CCC(C)=C2C(=O)C=C(C)[C@@H]2C1
[1]
  pIC50: < 4.30
A549
  pIC50: < 4.30
Escherichia coli
  Activity: inactive
MCF7
  pIC50: < 4.30
SGC-7901
  pIC50: < 4.30
Thoracic aorta [2]
  inhibition: inactive
Staphylococcus aureus [3]
  Activity: inactive
Staphylococcus aureus [4]
  Activity: inactive

## C=C(C)[C@@H]1CC[C@H](C)[C@@]23O[C@]2(C1)[C@@H](C)C[C@H]3O
[1]
  pIC50: < 4.30
A549
  pIC50: < 4.30
Thoracic aorta [5]
  pEC50: 4.62
  inhibition: Dose-dependent effect
Thoracic aorta [6]
  pEC50: 5.80
  inhibition: Dose-dependent effect
Escherichia coli
  Activity: inactive
MCF7
  pIC50: < 4.30
Candida albicans
  MIC: 300 µM (≈ 70.9 µg/mL)
SGC-7901
  pIC50: < 4.30
Staphylococcus aureus [3]
  Activity: inactive
Staphylococcus aureus [4]
  Activity: inactive

## C=C(C)[C@@H]1CC[C@](C)(O)[C@@H]2CC[C@H](C)[C@]2(O)C1
[1]
  pIC50: < 4.30
PC-12 [7]
  viability at 50 µM: 66.1%
A549
  pIC50: < 4.30
Escherichia coli
  Activity: inactive
MCF7
  pIC50: < 4.30
SGC-7901
  pIC50: < 4.30
Thoracic aorta [2]
  inhibition: inactive
Staphylococcus aureus [3]
  Activity: inactive
Staphylococcus aureus [4]
  Activity: inactive

## C=C(C)[C@@H]1CCC(=C)[C@]2(O)[C@@H](O)C[C@H](C)[C@@H]2C1
[1]
  pIC50: < 4.30
A549
  pIC50: < 4.30
Thoracic aorta [5]
  inhibition: Dose-dependent effect
Thoracic aorta [6]
  pEC50: 5.27
  inhibition: Dose-dependent effect
Escherichia coli
  Activity: inactive
MCF7
  pIC50: < 4.30
Candida albicans
  MIC: 500 µM (≈ 118 µg/mL)
SGC-7901
  pIC50: < 4.30
Staphylococcus aureus [3]
  Activity: inactive
Staphylococcus aureus [4]
  Activity: inactive

## C=C(C)[C@@H]1CC[C@H](C)[C@@H](CCC(C)=O)C(=O)C1
[1]
  pIC50: < 4.30
PC-12 [7]
  viability at 50 µM: 75.7%
A549
  pIC50: < 4.30
Escherichia coli
  Activity: inactive
MCF7
  pIC50: < 4.30
SGC-7901
  pIC50: < 4.30
Thoracic aorta [2]
  inhibition: inactive
Staphylococcus aureus [3]
  Activity: inactive
Staphylococcus aureus [4]
  Activity: inactive

## C=C(C)[C@@H]1C[C@@H](O)C(=C)C2=CC[C@H](C)[C@@H]2C1
[1]
  pIC50: < 4.30
A549
  pIC50: < 4.30
Escherichia coli
  Activity: inactive
MCF7
  pIC50: < 4.30
SGC-7901
  pIC50: < 4.30
Thoracic aorta [2]
  inhibition: inactive
Staphylococcus aureus [3]
  Activity: inactive
Staphylococcus aureus [4]
  Activity: inactive

## COCCOC(=O)C1=C(C)NC(C)=C(C(=O)OC(C)C)C1c1cccc([N+](=O)[O-])c1 (centres undefined)
PC-12 [8]
  Activity: Active

## C=C(C)[C@@H]1CC[C@H](C)[C@]23CC[C@](C)(O)[C@@]2(C1)O3
[1]
  pIC50: < 4.30
PC-12 [7]
  viability at 50 µM: 65.5%
A549
  pIC50: < 4.30
Escherichia coli
  Activity: inactive
MCF7
  pIC50: < 4.30
SGC-7901
  pIC50: < 4.30
Thoracic aorta [2]
  inhibition: inactive
Staphylococcus aureus [3]
  Activity: inactive
Staphylococcus aureus [4]
  Activity: inactive

## C=C(C)[C@@H]1CC[C@H](C)[C@H](CCC(C)=O)C(=O)C1
[1]
  pIC50: < 4.30
PC-12 [7]
  viability at 50 µM: 78.7%
A549
  pIC50: < 4.30
Thoracic aorta [5]
  inhibition: Active
Escherichia coli
  Activity: inactive
MCF7
  pIC50: < 4.30
SGC-7901
  pIC50: < 4.30
Staphylococcus aureus [3]
  Activity: inactive
Staphylococcus aureus [4]
  Activity: inactive
